In PMC3896217 (Biochemistry, 2013):

Target: T1, B31 DBPA (Borreliella burgdorferi, UniProt O50917)
T1 sequence (O50917 24-191): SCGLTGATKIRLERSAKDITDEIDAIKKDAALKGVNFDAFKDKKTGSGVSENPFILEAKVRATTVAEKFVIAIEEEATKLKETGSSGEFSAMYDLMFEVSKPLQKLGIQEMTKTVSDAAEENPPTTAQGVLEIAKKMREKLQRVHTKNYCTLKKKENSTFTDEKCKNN
Test: NMR control titration for non-specific TEMPO-DBPA interactions
Format: binding, Borrelia burgdorferi
Conditions: similar protein-to-ligand ratios as TEMPO-labeled heparin dp6
How it was run: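 Samples of 400 μL held 150 to 200 μM ¹⁵N-labelled B31 WT DBPA in 50 mM NaH₂PO₄, pH 6.5, 150 mM NaCl. The DBPA construct was a His-tagged fusion expressed in E. coli BL21(DE3) in M9 medium, Ni-affinity purified and cleaved with USP2. Amide ¹H transverse relaxation was measured with delays of 1, 4.5, 8, 11.5, 15 and 18.5 ms.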

CC1(C)CC(N)CC(C)(C)N1[O] [4-amino-TEMPO]
changes in transverse relaxation rates of the protein: no significant changes
